Screening results (PubChem)
Neddylation inh = inhibitors of cullin neddylation, primary screen, biochemical, TR-FRET, uHTS, NAE and Ubc12; NEDD8-conjugating enzyme Ubc12 (Homo sapiens) + NEDD8-activating enzyme E1 regulatory …; inhibition, % at 25 µM; hit rate 0.58% among 360,000; in the data active means inhibition above about 36%
SR-BI DiI-HDL act = activators of SR-BI mediated DiI-HDL uptake, primary screen, ldlA[mSR-BI] CHO cells, DiI fluorescence; 3 h; 100 = double the neutral-control signal; activation, % at 12.5 µM; hit rate 0.096% among 320,000;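 active means mean replicate activation of at least 60% and every replicate at or above 60%; inconclusive means mean or all-replicate condition met, but not both; inactive means mean below 60% and not all replicates reaching 60%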
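Material: SR-BI-overexpressing, LDLR-lacking CHO cells | Dosing: Single compound concentration, delivered by pin transfer | Probe or stimulus: Labelled HDL, 10 µg/mL | Signal: Bottom-read cell fluorescence after medium removal, ex 550/em 595 nm | Schedule: 3 h, 37 °C | Evaluation: HDL uptake via cellular fluorescence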
UBC13 inh = UBC13 polyubiquitin chain formation inhibitors, primary screen, biochemical, TR-FRET, uHTS; Ubiquitin-conjugating enzyme E2 N (Homo sapiens), P61088; inhibition, % at 20 µM; hit rate 0.47% among 330,000; AID 485273, 2010; in the data active means inhibition above about 45%, passing the limit was not always enough; inconclusive means no clear call, values can overlap the other calls
Target sequence (P61088 whole entry, looked up): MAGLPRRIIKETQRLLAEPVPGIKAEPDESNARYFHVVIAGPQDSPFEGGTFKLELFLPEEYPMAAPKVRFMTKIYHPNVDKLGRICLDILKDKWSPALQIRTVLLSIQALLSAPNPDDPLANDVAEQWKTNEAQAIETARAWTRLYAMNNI
SR-BI HDL uptake = inhibitors of SR-BI mediated HDL lipid uptake, primary screen, ldlA[mSR-BI] cells, fluorescence, single point. Scavenger receptor class B member 1 (Mus musculus), Q61009. hit rate 0.96% among 320,000. ldlA[mSR-BI] CHO cells, DiI-HDL uptake fluorescence, 3 h. AID 488896, 2010. inhibition, % at 12.5 µM;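 active means mean replicate inhibition of at least 70% and a set share of replicates each scoring 70 or more; inconclusive means meets just one of the two criteria; inactive means fails both criteria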
Target sequence (Q61009 whole entry, looked up): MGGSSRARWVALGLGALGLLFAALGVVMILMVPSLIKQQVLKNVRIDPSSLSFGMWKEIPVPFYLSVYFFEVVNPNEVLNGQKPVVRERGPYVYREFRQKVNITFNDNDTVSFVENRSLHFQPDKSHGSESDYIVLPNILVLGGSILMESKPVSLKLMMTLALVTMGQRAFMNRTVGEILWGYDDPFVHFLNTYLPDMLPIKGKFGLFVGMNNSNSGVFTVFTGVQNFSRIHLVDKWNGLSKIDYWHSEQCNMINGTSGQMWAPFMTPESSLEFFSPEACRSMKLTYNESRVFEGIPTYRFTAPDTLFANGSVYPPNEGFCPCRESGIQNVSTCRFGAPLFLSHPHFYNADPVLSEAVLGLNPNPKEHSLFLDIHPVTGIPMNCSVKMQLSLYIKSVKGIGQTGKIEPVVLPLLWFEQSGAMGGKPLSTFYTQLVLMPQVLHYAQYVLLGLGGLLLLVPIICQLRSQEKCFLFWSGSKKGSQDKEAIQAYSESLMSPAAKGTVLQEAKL
Neddyl inh conf = blockade of NEDD8 conjugation to cullin – biochemical, TR-FRET, single concentration, confirmation. hit rate 13% among 1,800. shares compounds with Neddylation inh. calls only at 25 µM. AID 652217, 2013. TR-FRET cullin neddylation biochemical assay; in the data active means inhibition above about 40%;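 further: neddylation substrate is the cullin 1 ring ligase complex with SKP2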
Numbers stand for hits. In the library only some 1.9% were active in any assay of this set; here they are far more common.

CCOc1ccc2[nH]c3ncccc3c(=O)c2c1 was read as Neddylation inh 46.7, SR-BI DiI-HDL act inactive, UBC13 inh inactive, SR-BI HDL uptake inactive and Neddyl inh conf active.
Screening S=c1nc[nH]c2c1[nH]c1ccc(Cl)cc12 returned Neddylation inh inactive and UBC13 inh inactive.
`S=c1[nH]nc(-c2cc(-c3ccccc3)n[nH]2)n1/N=C/C=C/c1ccco1` gave Neddylation inh 69.7, UBC13 inh inactive and Neddyl inh conf inactive.
Clc1cccc(CN2CCc3c([nH]c4ccccc34)C2)c1 was read as Neddylation inh 43.5, SR-BI DiI-HDL act inactive, UBC13 inh inactive, SR-BI HDL uptake inactive and Neddyl inh conf inactive.
For CCCN(CC(=O)Nc1ccccc1OC)C(=O)CCNC(=O)c1ccccc1OC the results were Neddylation inh inactive, SR-BI DiI-HDL act inactive, UBC13 inh inactive and SR-BI HDL uptake inactive.
For COc1ccc2c(c1)c(C(=O)CNc1nc(C)cs1)c(C)n2C the results were Neddylation inh 39.0, SR-BI DiI-HDL act inactive, UBC13 inh inactive, SR-BI HDL uptake inactive and Neddyl inh conf inactive.
For COc1ccc(-c2csc(Nc3ccccc3)n2)cc1 the results were Neddylation inh inactive, SR-BI DiI-HDL act inactive, UBC13 inh inactive and SR-BI HDL uptake 73.4.
For Clc1ccc(-c2nc3cnccn3c2Nc2ccc3c(c2)OCO3)cc1 the results were Neddylation inh 41, SR-BI DiI-HDL act inactive, UBC13 inh inactive, SR-BI HDL uptake inactive and Neddyl inh conf inactive.
`CCN(CC)CCOC(=O)c1ccccc1Br` gave Neddylation inh inactive, SR-BI DiI-HDL act inactive, UBC13 inh inactive and SR-BI HDL uptake inactive.
CCN(CC)CCOC(=O)c1cccc2c1-c1ccccc1C2O (stereo not given) was read as Neddylation inh 37.3, SR-BI DiI-HDL act inactive, UBC13 inh inactive, SR-BI HDL uptake inactive and Neddyl inh conf inactive.
Screening Cc1ccc(C(=O)Nc2sc3c(c2C#N)CCCCC3)cc1C returned Neddylation inh inactive, SR-BI DiI-HDL act inactive, UBC13 inh inactive and SR-BI HDL uptake inactive.
`CCOCc1cnc(C)nc1NCC(=O)c1c(C)n(C)c2ccc(OC)cc12` gave Neddylation inh inactive, SR-BI DiI-HDL act inactive and SR-BI HDL uptake inactive.
O=C(Nc1nc2n(n1)C(c1ccccc1)CC(c1ccc(Cl)cc1)N2)c1ccco1 (stereo not given) was read as Neddylation inh inactive, SR-BI DiI-HDL act inactive, UBC13 inh inactive and SR-BI HDL uptake inactive.
For CCCCNC(=O)c1cc2c(C)cc(C)cc2[nH]1 the results were Neddylation inh 44.4, SR-BI DiI-HDL act inactive, UBC13 inh inactive, SR-BI HDL uptake inactive and Neddyl inh conf inactive.
For Cc1cccc(C)c1-n1nnnc1C(c1ccnc2ccccc12)N(C)Cc1ccccc1 (stereo not given) the results were Neddylation inh inactive.
Cc1ccc(OCc2cc(C(=O)N3CCN(CC(=O)NC(C)C)CC3)no2)cn1 was read as Neddylation inh inactive, SR-BI DiI-HDL act inactive, UBC13 inh inactive and SR-BI HDL uptake inactive.
Screening CCOC(=O)Cc1cc(=O)n2[nH]c(C)c(-c3ccc(Cl)cc3)c2n1 returned SR-BI DiI-HDL act inactive, UBC13 inh inactive and SR-BI HDL uptake inactive.
For COc1cc2c(cc1OC)/C(=C/C(=O)c1ccc(C)cc1)NCC2 the results were Neddylation inh 42.7, SR-BI DiI-HDL act inactive, UBC13 inh inactive, SR-BI HDL uptake inactive and Neddyl inh conf inactive.
Cc1ccc(NC(=O)c2ccc(Cl)c(S(=O)(=O)NCc3ccco3)c2)c(O)c1 was read as Neddylation inh inactive, SR-BI DiI-HDL act inactive, UBC13 inh inactive and SR-BI HDL uptake 90.0.
CN(C)CCNc1nc(-c2ccco2)c2c(c1C#N)CC(C)(C)OC2 was read as Neddylation inh 51, SR-BI DiI-HDL act inactive, UBC13 inh inactive, SR-BI HDL uptake inactive and Neddyl inh conf active.
`CCc1ccc2nc(N3CCN(C)CC3)c(C#N)cc2c1` gave Neddylation inh 43, SR-BI DiI-HDL act inactive, UBC13 inh inactive, SR-BI HDL uptake inactive and Neddyl inh conf inactive.
Screening CCCCCC(=O)N1C[C@@H](n2cc(C3CC3)nn2)[C@H](O)C[C@@H]1c1ccc(C)cc1 returned Neddylation inh inactive.
Screening CCOc1ccc(CCNC(=O)c2cccc(S(=O)(=O)N3CCN(C(C)=O)CC3)c2)cc1OCC returned Neddylation inh inactive, SR-BI DiI-HDL act inactive, UBC13 inh inactive and SR-BI HDL uptake inactive.
`Cc1noc(C)c1COc1ccccc1C(=O)N(C)Cc1ccc(C(C)(C)C)cc1` gave Neddylation inh inactive, SR-BI DiI-HDL act inactive, UBC13 inh inactive and SR-BI HDL uptake inactive.
`Cc1cc(C)cc(NC(=O)CS(=O)(=O)c2cccc3nsnc23)c1` gave Neddylation inh inactive, SR-BI DiI-HDL act inactive, UBC13 inh inactive and SR-BI HDL uptake inactive.
Screening Cc1cc(C)nc(SCc2ccc(C(=O)N/N=C/c3ccc(C(=O)O)cc3)cc2)n1 returned Neddylation inh inactive, SR-BI DiI-HDL act inactive, UBC13 inh inactive and SR-BI HDL uptake inactive.
CN1CCN(c2ccccc2NC(=O)c2ccc(-c3ccc(Cl)c(Cl)c3)o2)CC1 was read as Neddylation inh 37.9, SR-BI DiI-HDL act inactive, UBC13 inh inactive and SR-BI HDL uptake inactive.
Screening CCCCCCc1c(C)[nH]c2nc3ccccc3n2c1=O returned Neddylation inh inactive, SR-BI DiI-HDL act inactive, UBC13 inh inactive and SR-BI HDL uptake inactive.
For Cc1ccc(C2NC(=O)c3c(sc4c3CCN(C)C4)N2)o1 (stereo not given) the results were Neddylation inh 43, SR-BI DiI-HDL act inactive, UBC13 inh inactive, SR-BI HDL uptake inactive and Neddyl inh conf inactive.
O=C(Nc1ccccc1Cl)C1CCN(S(=O)(=O)c2cccc3nonc23)CC1 was read as Neddylation inh inactive, SR-BI DiI-HDL act inactive, UBC13 inh inactive and SR-BI HDL uptake inactive.
Screening COc1cccc(NC(=O)Nc2nc(-c3ccc(OC)c(OC)c3)cs2)c1 returned Neddylation inh inactive, SR-BI DiI-HDL act inactive, UBC13 inh inactive and SR-BI HDL uptake 77.
`c1ccc(-c2cc3c(-n4cccc4)ncnc3o2)cc1` gave Neddylation inh 38.0, SR-BI DiI-HDL act inactive, UBC13 inh inactive, SR-BI HDL uptake inactive and Neddyl inh conf inactive.
`NC(Cc1ccc(C(F)(F)F)cc1)c1csc(NC(=O)NCCc2ccccc2)n1` (stereo not given) gave Neddylation inh inactive.
Screening O=C(Nc1cccc(OC(F)(F)F)c1)[C@@H]1O[C@H](CO)[C@H](O)[C@H](O)[C@H]1O returned Neddylation inh inactive.
